According to publication PMC6433393 (Journal of chromatography. B, Analytical technologies in …, 2012):
Values belong to the compound of their own block, whether it stands above or below them.

Experiments:
[1] = Stability of MX in human plasma QCs; format: in vitro ADME; settings: for recoveries of QC samples: three concentrations (3.50, 45.0 and 450 ng/ml)
Procedure, shortened: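 Plasma QCs were prepared in pooled human plasma with 10% 0.100 N HCl and held on the bench (23 °C), in the autosampler (15 °C), through freeze-thaw cycles (−70 to 23 °C) or at −70 °C. Samples were derivatised with 4-(N,N-diethylamino)benzaldehyde (70 °C, 1 h), extracted into MTBE and run by MRM LC-MS/MS. The mean MX/MX-d3 peak-area ratio (n = 6) relative to freshly prepared QCs is given as percent recovery.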

[2] = Phase I clinical trial pharmacokinetic study of MX; format: in vivo, human; settings: for Measured [MX] First analysis / Measured [MX] Re-analysis after 9 months: patient plasma; for Measured [MX] Re-analysis after 9 months: after 9-month storage at −70 °C
Procedure, shortened: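 Heparinised blood was iced, spun (1500 × g, 4 °C, 5 min), and plasma stored at −70 °C. Plasma was derivatised and assayed by LC-MS/MS against a calibration curve. Infusion data were fitted one-compartment; 1-h data were analysed by NCA.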

[3] = Stability of MX in human whole blood kept in ice bath before centrifugation; format: in vitro ADME
Procedure, shortened: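 From one patient, five 2-ml lithium-heparin blood tubes were drawn 70 min after infusion and kept in an ice bath. They were centrifuged 0, 30, 60, 90 and 120 min after drawing (1500 × g, 4 °C, 5 min). Plasma was analysed later by the derivatisation LC-MS/MS method, and the mean, SD and %CV were calculated.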

[4] = Stability of MX stock solution; format: physicochemical; settings: for Recovery ± SD (n = 6): Stock solution 2.00 mg/ml
Procedure, shortened: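 The 2.00 mg/ml stock was stored at 4 °C or at 23 °C, then serially diluted to 45.0 ng/ml in 1% formic acid. It was derivatised with IS and analysed by MRM LC-MS/MS. Six parallel measurements gave the mean analyte/IS peak-area ratio, expressed as percent recovery against freshly prepared stock.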

[5] = clinical trials, TMZ dosing regimen 150 mg/m^2/day; cited from earlier work
[6] = patients, 1-h iv infusion, 20 patients (46 cycles), with oral TMZ

Recovery ± SD (n = 6) ([1]; High QC 450 ng/ml plasma, Autosampler 15 °C, 3 days): 96.9 ±3%
Recovery ± SD (n = 6) ([1]; High QC 450 ng/ml plasma, Bench-top 23 °C, 18 hours): 95.7 ± 2%
Recovery ± SD (n = 6) ([1]; High QC 450 ng/ml plasma, Deep freezer (Long-term) −70 °C, 5 months): 103 ± 2%
Recovery ± SD (n = 6) ([1]; High QC 450 ng/ml plasma, Freeze & thaw −70 to 23 °C, 3 cycles): 96.2 ± 2%
Recovery ± SD (n = 6) ([1]; Low QC 3.50 ng/ml plasma, Autosampler 15 °C, 3 days): 90.7 ±6%
Recovery ± SD (n = 6) ([1]; Low QC 3.50 ng/ml plasma, Bench-top 23 °C, 18 hours): 89.4 ± 4%
Recovery ± SD (n = 6) ([1]; Low QC 3.50 ng/ml plasma, Deep freezer (Long-term) −70 °C, 5 months): 95.7 ±3%
Recovery ± SD (n = 6) ([1]; Low QC 3.50 ng/ml plasma, Freeze & thaw −70 to 23 °C, 3 cycles): 96.6 ± 2%
Recovery ± SD (n = 6) ([1]; Mid QC 45.0 ng/ml plasma, Autosampler 15 °C, 3 days): 94.5 ± 5%
Recovery ± SD (n = 6) ([1]; Mid QC 45.0 ng/ml plasma, Bench-top 23 °C, 18 hours): 94.5 ± 4%
Recovery ± SD (n = 6) ([1]; Mid QC 45.0 ng/ml plasma, Deep freezer (Long-term) −70 °C, 5 months): 101 ± 2%
Recovery ± SD (n = 6) ([1]; Mid QC 45.0 ng/ml plasma, Freeze & thaw −70 to 23 °C, 3 cycles): 94.4 ± 2%
recoveries of QC samples ([1]; autosampler (15 °C)): 90.7–96.9%
recoveries of QC samples ([1]; bench top): 89.4–95.7%
recoveries of QC samples ([1]; long-term storage (5 months)): 95.7–103%
recoveries of QC samples ([1]; three freeze-and-thaw cycles (−70 to 23 °C)): 94.4–96.6%
Measured [MX] First analysis ([2]; sampling 0.250 h): 5.36 ng/mL
Measured [MX] Re-analysis after 9 months ([2]; sampling 0.250 h): 5.69 ng/mL
Measured [MX] First analysis ([2]; sampling 0.500 h): 8.95 ng/mL
Measured [MX] Re-analysis after 9 months ([2]; sampling 0.500 h): 10.2 ng/mL
Measured [MX] First analysis ([2]; sampling 0.750 h): 16.2 ng/mL
Measured [MX] Re-analysis after 9 months ([2]; sampling 0.750 h): 18.2 ng/mL
Measured [MX] First analysis ([2]; sampling 0.983 h): 20.5 ng/mL
Measured [MX] Re-analysis after 9 months ([2]; sampling 0.983 h): 22.1 ng/mL
Measured [MX] First analysis ([2]; sampling 1.17 h): 25 ng/mL
Measured [MX] Re-analysis after 9 months ([2]; sampling 1.17 h): 27.1 ng/mL
Measured [MX] First analysis ([2]; sampling 2.00 h): 24.2 ng/mL
Measured [MX] Re-analysis after 9 months ([2]; sampling 2.00 h): 24.3 ng/mL
Measured [MX] First analysis ([2]; sampling 4.00 h): 18.3 ng/mL
Measured [MX] Re-analysis after 9 months ([2]; sampling 4.00 h): 20 ng/mL
Measured [MX] First analysis ([2]; sampling 6.00 h): 19 ng/mL
Measured [MX] Re-analysis after 9 months ([2]; sampling 6.00 h): 19.5 ng/mL
Measured [MX] First analysis ([2]; sampling 8.00 h): 18.9 ng/mL
Measured [MX] Re-analysis after 9 months ([2]; sampling 8.00 h): 17.5 ng/mL
Measured [MX] First analysis ([2]; sampling 12.0 h): 15.6 ng/mL
Measured [MX] Re-analysis after 9 months ([2]; sampling 12.0 h): 16.2 ng/mL
Measured [MX] First analysis ([2]; sampling 24.0 h): 13.3 ng/mL
Measured [MX] Re-analysis after 9 months ([2]; sampling 24.0 h): 13.2 ng/mL
Measured [MX] First analysis ([2]; sampling 48.0 h): 9.46 ng/mL
Measured [MX] Re-analysis after 9 months ([2]; sampling 48.0 h): 10 ng/mL
Measured [MX] First analysis ([2]; sampling 72.0 h): 6.56 ng/mL
Measured [MX] Re-analysis after 9 months ([2]; sampling 72.0 h): 6.46 ng/mL
Measured [MX] First analysis ([2]; sampling 96.0 h): 4.46 ng/mL
Measured [MX] Re-analysis after 9 months ([2]; sampling 96.0 h): 4.76 ng/mL
Measured [MX] First analysis ([2]; sampling 120 h): 3.55 ng/mL
Measured [MX] Re-analysis after 9 months ([2]; sampling 120 h): 3.69 ng/mL
Measured [MX] First analysis ([2]; sampling 168 h): 2.11 ng/mL
Measured [MX] Re-analysis after 9 months ([2]; sampling 168 h): 2.29 ng/mL
Measured [MX] First analysis ([2]; sampling 192 h): 1.55 ng/mL
Measured [MX] Re-analysis after 9 months ([2]; sampling 192 h): 1.76 ng/mL
Measured [MX] First analysis ([2]; sampling 216 h): 1.22 ng/mL
Measured [MX] Re-analysis after 9 months ([2]; sampling 216 h): 1.39 ng/mL
mean Cmax [2, 6]: 14.98 ng/mL
mean t1/2 [2, 6]: 54.21 h
changes in MX concentration in human whole blood ([3]; over a period of 2 hours, samples kept in an ice bath): no significant changes
measured MX concentration, mean value ([3]; patient blood, ice bath, centrifuged 0-120 min after drawing, SD 0.1 ng/ml): 10.5 ng/mL
Recovery ± SD (n = 6) ([4]; Bench-top 23 °C, 18 hours): 98.4 ± 6%
Recovery ± SD (n = 6) ([4]; Refrigerator 4 °C, 5 months): 96.4 ± 7%
recoveries of stock solutions ([4]; refrigerator (4 °C) and bench top (23 °C)): 96.4–98.4%
SMILES: CON [MX, Methoxyamine]

SMILES: Cn1nnc2c(C(N)=O)ncn2c1=O [TMZ, Temozolomide]
maximum concentrations (Cmax) in human plasma [5]: below 10 μg/ml
